# Only some compounds are listed: those with a hit (about 1.8% of all), similar ones and a draw of the others.
# SKN-1 block – blocks SKN-1 activity in C. elegans; C. elegans VP596 Pgst-4::GFP/RFP ratio, acrylamide-induced, 24 h; inhibition, % at 21.8 µM; 360,000 tested, 0.49% active;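 active = interference check ratio from 0.5 to 1.5 plus GFP to RFP signal ratio inhibition reaching or exceeding a fixed threshold, cut at about 30% in these data, passing the limit was not always enough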
# MIN6 prolif – MIN6 beta-cell proliferation induction; proliferation, % at 10 µM; MIN6 cells proliferation, ATPlite luminescence, 48 h; cells starved in 0.2% serum; 100% = growth in 10% serum; 330,000 tested, 0.29% active;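 active = compounds whose signal lies at least 3.5 SD above the mean of all wells on their plate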;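 note: 0% = DMSO-treated cells in low-serum medium and 100% = 10% serum control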
# MT1-MMP act inh – blocks activation of human MT1-MMP; P50281; HT1080 RFP-PRO-GFP cells, GFP/RFP ratio fluorescence, overnight; percent of plate control window, DMSO zero; GFP/RFP ratio change, % at 20 µM; 360,000 tested, 0.061% active; AID 651647;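 active = GFP/RFP ratio change of at least 30% with cell ATP level not reduced by more than half and red fluorescence within 50% of control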
#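 Assay system: RFP-PRO-GFP reporter HT1080 cells; read-out basis: GFP/RFP fluorescence ratio; benchmarks: DMSO wells and RFP-L50D-GFP cells; doses: 20 µM single dose, 1% DMSO; schedule: overnight cell settling, then overnight compound exposure, 37 °C, 5% CO2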
# MsrA inh – inhibits bovine methionine sulfoxide reductase A; purified bovine MsrA, absorbance read-out; inhibition, % at 15.5 µM; 360,000 tested, 0.75% active; in the data active = inhibition above about 4.5%;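 note: 0% = vehicle wells with enzyme and 100% = reference inhibitor wells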
# DAGLB inhibitor – blocks human DAGLB lipase activity; inhibition, % at 5.17 µM; HEK293T DAGLB membrane lysate, EnzChek fluorogenic substrate; 340,000 tested, 0.059% active; Q8NCG7; in the data active = inhibition above about 34%;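 note: 0% = enzyme with vehicle and 100% = wells lacking enzyme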
# MsrA act – activators of bovine methionine sulfoxide reductase A; purified bovine MsrA, absorbance read-out; activation, % at 10.6 µM; 360,000 tested, 0.3% active; AID 602163; in the data active = activation above about 7.5%;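 note: 0% = vehicle and 100% = reference activator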
# DAGLB inh conf – DAGLB (human) inhibition, confirmation screen; shares compounds with DAGLB inhibitor; HEK293T DAGLB membrane lysate, EnzChek fluorogenic substrate; inhibition, % at 5.17 µM; 190 tested, 73% active; AID 504445;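 active = mean inhibition over triplicate wells above a set limit taken from the primary lipase screen, cut at about 34% in these data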;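 note: 0% = DAGLB with DMSO and 100% = wells lacking DAGLB enzyme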
# Numbers without * were called inactive; . = not tested or not shown.
SMILES,SKN-1 block,MIN6 prolif,MT1-MMP act inh,MsrA inh,DAGLB inhibitor,MsrA act,DAGLB inh conf
O=C(N/N=C/c1ccc(O)c(O)c1O)/C(=C/c1ccc([N+](=O)[O-])cc1)NC(=O)c1ccccc1,6,-5,5,3,35*,-3,19
Cc1ccc(NC2=C(Cl)C(=O)OC2OC(=O)c2ccco2)c(C)c1 (stereo not drawn),-16,-6,3,0,36*,-3,33
O=C(CN(c1ccccc1)S(=O)(=O)c1ccccc1[N+](=O)[O-])N1CCCC1,5,0,2,1,0,-2,.
COc1cc([N+](=O)[O-])cc(/C=C2/SC(=S)N(Cc3ccccc3)C2=O)c1O,52*,.,4,3,40*,-4,48*
Cc1ccc(NC2=C(Cl)C(=O)OC2OC(=O)c2ccco2)cc1C (stereo not drawn),6,-7,0,0,39*,1,36*
O=C(NC(=S)Nc1cc([N+](=O)[O-])ccc1O)c1ccc2c(c1)OCO2,-3,-7,3,0,15,-2,.
Cc1nn(C)cc1/C=C/C(=O)c1ccccc1,-15,-6,1,3,2,-11,.
CCN(c1ccccc1)S(=O)(=O)c1nnc(NC(=O)C(C)(C)C)s1,-1,-2,-2,0,0,-9,.
Cc1ncc([N+](=O)[O-])n1CC(=O)Nc1ccc(Br)cc1,22,-1,.,0,2,-4,.
O=C(NC(C(=O)N/N=C/c1c2ccccc2cc2ccccc12)c1n[nH]c(=O)c2ccccc12)c1ccccc1 (stereo not drawn),-5,0,-12,2,40*,-4,38*
Oc1c(Br)cc(Br)cc1/C=N/NC(=S)N[C@H]1CC2C=CC1C2 (stereo partly drawn),8,-4,2,0,35*,-6,27
COc1cccc(C(=O)Nc2cccc(C(=O)NC3=NN(c4c(Cl)cc(Cl)cc4Cl)C(=O)C3)c2)c1,9,-6,-3,2,36*,0,17
Cc1cccc(NC(=O)CNC(=O)[C@@H](Cc2ccccc2)NC(=O)[C@H]2O[C@@H](n3ccc(N)nc3=O)[C@H](O)[C@@H]2O)c1C,.,.,.,1,.,.,.
CC(Nc1cc(N2CCCC2)ccc1[N+](=O)[O-])c1ccccc1 (stereo not drawn),-15,-3,1,0,-4,-5,.
C=CCN1C(=O)c2[nH]nc(-c3ccccc3)c2C1c1ccc(C)cc1 (stereo not drawn),.,.,.,2,.,.,.
CCCCCCCCN1C(=O)[C@@H](CC(=O)NCCCCc2ccccc2)C[C@@]2(C(=O)OC)C1=C[C@H](C(C)(C)C)O[C@@H]2C,.,.,.,0,.,.,.
CCc1cc2c(nc1CC)CCCN2C,.,.,.,0,.,.,.
CCn1nc(C(=O)OCC(=O)NC(C)C)c2ccccc2c1=O,7,3,2,0,0,-2,.
COc1ccc(NC(=S)NNc2ccc(S(=O)(=O)Nc3ccccc3C(=O)O)cc2[N+](=O)[O-])cc1,5,-5,10,4,43*,-5,48*
CC(=O)Nc1nc(SCc2ccc(Cl)cc2Cl)n[nH]1,2,0,3,-1,-1,-2,.
COc1ccc(/C=C/C(=O)NCCCNC(=O)/C=C/c2ccc(OC)c(OC)c2)cc1OC,-14,-3,6,2,-1,-2,.
O=C(/C=C/c1ccco1)NCC(=O)N/N=C/c1ccc(Cl)cc1,0,-1,1,1,-1,-11,.
Oc1ccc(N=Nc2nc(-c3ccccc3)c(-c3ccccc3)[nH]2)cc1,11,-5,9,-1,38*,-3,31
COC(=O)[C@H](Cc1ccccc1)N[C@H](c1ccc(OC)cc1)[C@@H](O)Cc1ccccc1,.,.,.,-1,.,.,.
CCN1C(c2ccccc2)=C(c2ccccc2)S/C1=C/C=C1\SC(=S)N(C)C1=O,55,.,43,0,39*,-3,22

# Screening results from PubChem.
